Holding throughout (format): functional
The subject of assay [1] is Tetranychus cinnabarinus. The assay can be described thus: Acaricidal activity against larvae of Tetranychus cinnabarinus (carmine spider mite) in sieva bean leaves assessed as mortality at 2.5 mg/kg at 25 +/-1 degC treated for 3 secs measured after 4 days. As to conditions: 96 h.
Assay [2] relates to Tetranychus cinnabarinus. Briefly: Acaricidal activity against eggs of Tetranychus cinnabarinus (carmine spider mite) in sieva bean leaves assessed as mortality at 0.5 mg/kg at 25 +/-1 degC treated for 3 secs measured after 4 days. Conditions: 96 h.
Assay [3] relates to Tetranychus cinnabarinus. The assay can be described thus: Acaricidal activity against eggs of Tetranychus cinnabarinus (carmine spider mite) in sieva bean leaves assessed as mortality at 5 mg/kg at 25 +/-1 degC treated for 3 secs measured after 4 days. Conditions: 96 h.
The test system of assay [4] is Helicoverpa armigera. Briefly: Stomach toxicity against third-instar larval stage of Helicoverpa armigerain compound-pretreated corn leaves assessed as mortality at 600 mg/kg at 25 +/-1 degC after 4 days by leaf-dip method. In short, it runs like this:
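Leaf-dip assay on cotton bollworm. Corn leaves were dipped in test solution and air-dried. The treated pieces were placed individually into 24-hole boxes. Run at 25 ± 1 °C.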

The test system of assay [5] is Tetranychus cinnabarinus. Briefly: Acaricidal activity against eggs of Tetranychus cinnabarinus (carmine spider mite) in sieva bean leaves assessed as mortality at 2.5 mg/kg at 25 +/-1 degC treated for 3 secs measured after 4 days. Conditions: 96 h.
Assay [6] concerns Tetranychus cinnabarinus. Briefly: Acaricidal activity against eggs of Tetranychus cinnabarinus (carmine spider mite) in sieva bean leaves assessed as mortality at 1 mg/kg at 25 +/-1 degC treated for 3 secs measured after 4 days. Conditions: 96 h.
Assay [7] deals with Tetranychus cinnabarinus. The assay can be described thus: Acaricidal activity against larvae of Tetranychus cinnabarinus (carmine spider mite) in sieva bean leaves assessed as mortality at 5 mg/kg at 25 +/-1 degC treated for 3 secs measured after 4 days. Conditions: 96 h.
For assay [8], the system named is Mythimna separata. Briefly: Stomach toxicity against fourth-instar larval stage of Mythimna separata (Oriental armyworm) in compound-pretreated corn leaves assessed as mortality at 600 mg/kg at 25 +/-1 degC after 4 days. In a few lines: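 Foliar application to oriental armyworm. Single corn leaves were laid on moistened filter paper in Petri dishes. Bioassays were run at 25 ± 1 °C.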

Assay [9] concerns Plutella xylostella. The assay can be described thus: Stomach toxicity against third-instar larval stage of Plutella xylostella (diamondback moth) in cabbage leaves assessed as mortality at 200 mg/kg at 25 +/-1 degC treated for 3 secs before larval infestation after 4 days by leaf-dip method. Conditions: 96 h. In a few lines:
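Cabbage leaf disks (6 cm × 2 cm) were dipped in test solution for 3 s and air-dried. Each disk was placed in a glass tube and given seven third-instar diamondback moth larvae. Percentage mortality was scored after 4 days. Controls were water and dimethylformamide. Each treatment was done three times at 25 ± 1 °C.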

For assay [10], the system named is Ostrinia nubilalis. The assay can be described thus: Stomach toxicity against third-instar larval stage of Ostrinia nubilalis (European corn borer) in corn leaves assessed as mortality at 600 mg/kg at 25 +/-1 degC treated for 3-5 secs before larval infestation after 4 days by leaf-dip method. As to conditions: 96 h. In short, it runs like this:
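Corn leaf disks (about 5 cm) were dipped for 3–5 s and air-dried. Each disk was placed in a 7 cm glass vessel with 10 third-instar corn borer larvae. Percentage mortality was scored 4 days after treatment. Controls were acetone-treated leaves. Run at 25 ± 1 °C.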

Assay [11] concerns Tetranychus cinnabarinus. Briefly: Acaricidal activity against eggs of Tetranychus cinnabarinus (carmine spider mite) in sieva bean leaves assessed as mortality at 0.25 mg/kg at 25 +/-1 degC treated for 3 secs measured after 4 days. Conditions: 96 h.
In assay [12] the test system is Tetranychus cinnabarinus. Briefly: Acaricidal activity against larvae of Tetranychus cinnabarinus (carmine spider mite) in sieva bean leaves assessed as mortality at 1 mg/kg at 25 +/-1 degC treated for 3 secs measured after 4 days. Conditions: 96 h.
The test system of assay [13] is Tetranychus cinnabarinus. The assay can be described thus: Acaricidal activity against larvae of Tetranychus cinnabarinus (carmine spider mite) in sieva bean leaves assessed as mortality at 10 mg/kg at 25 +/-1 degC treated for 3 secs measured after 4 days. As to conditions: 96 h.
Assay [14] deals with Tetranychus cinnabarinus. The assay can be described thus: Acaricidal activity against larvae of Tetranychus cinnabarinus (carmine spider mite) in sieva bean leaves assessed as mortality at 0.5 mg/kg at 25 +/-1 degC treated for 3 secs measured after 4 days. As to conditions: 96 h.

These results are taken from ChEMBL document CHEMBL3045256, “Design, synthesis, structure, and acaricidal/insecticidal activity of novel spirocyclic tetronic acid derivatives containing an oxalyl moiety” (2011).

On to `Cc1cc(C)c(C2=C(OC(=O)C(=O)N(C)c3ccccc3)C3(CCCC3)OC2=O)c(C)c1`, for which the mortality at 2.5 mg/kg in [1] is 40%; in [5] it was 100%. In addition, the mortality at 0.5 mg/kg in [2] amounted to 100%. Besides, the mortality at 5 mg/kg worked out at 100% in assay [3] and 70% in assay [7]. Moreover, the mortality at 600 mg/kg in [4] came out at 50%; in assay [8], 80%; in assay [10] it was 30%. The mortality at 1 mg/kg in [6] was 100%; in [12] it was 0%. For the same compound, the mortality at 200 mg/kg in assay [9] stood at 70%. Besides, in assay [11], the mortality at 0.25 mg/kg turned out to be 50%. The mortality at 10 mg/kg in assay [13] was found to be 80%.

For `CCN(C(=O)C(=O)OC1=C(c2c(C)cc(C)cc2C)C(=O)OC12CCCC2)c1ccccc1`, the results for the mortality at 0.5 mg/kg in [14] and in [2] were 60% and 50%, respectively. The mortality at 2.5 mg/kg in assay [1] is 90%; in assay [5], 100%. Also, the mortality at 5 mg/kg in [3] and in assay [7] was 100% each time. The mortality at 600 mg/kg in assay [4], in assay [8] and in assay [10] was 40% throughout. Also, the mortality at 1 mg/kg is 90% in assay [6] and 80% in [12]. Further, in assay [11], the mortality at 0.25 mg/kg was determined as 30%. In assay [13], the mortality at 10 mg/kg worked out at 100%.

`CCN(C(=O)C(=O)OC1=C(c2c(C)cc(C)cc2C)C(=O)OC12CCCC2)c1ccc(C)cc1C`: the mortality at 0.5 mg/kg in assay [14] stood at 20%; in assay [2] it was 30%. Also, the mortality at 2.5 mg/kg in assay [1] and in [5] was 90% throughout. Further, the mortality at 5 mg/kg in assay [3] and in [7] was 100% each time. The mortality at 600 mg/kg is 20% in assay [4], 30% in assay [8] and 20% in assay [10]. The mortality at 1 mg/kg came to 70% in assay [6] and 60% in assay [12]. Moreover, in [13], the mortality at 10 mg/kg was 100%.

Regarding `CCN(C(=O)C(=O)OC1=C(c2c(C)cc(C)cc2C)C(=O)OC12CCCC2)c1ccc(Br)cc1`, the mortality at 0.5 mg/kg turned out to be 50% in assay [14] and 60% in [2]. The mortality at 2.5 mg/kg in assay [1] and in [5] was 100% in each case. In addition, the mortality at 5 mg/kg in assay [3] and in assay [7] was 100% each time. Further, the mortality at 600 mg/kg in assay [4] stood at 30%; in [8], 80%; in assay [10], 40%. In addition, the mortality at 1 mg/kg in assay [6] and in [12] was 90% throughout. For the same compound, the mortality at 0.25 mg/kg in assay [11] came out at 40%. The mortality at 10 mg/kg in assay [13] was found to be 100%.

Turning to `CCN(C(=O)C(=O)OC1=C(c2c(C)cc(C)cc2C)C(=O)OC12CCCC2)c1ccc(C(F)(F)F)cc1`, the figures for the mortality at 0.5 mg/kg in assay [14] and in assay [2] were 40% and 80%, respectively. The mortality at 2.5 mg/kg in [1] stood at 80%; in assay [5] it was 90%. In addition, the mortality at 5 mg/kg in assay [3] and in [7] was 100% throughout. The mortality at 600 mg/kg in assay [4] came to 10%; in assay [8], 50%; in [10] it was 30%. The mortality at 1 mg/kg in assay [6] is 90%; in assay [12], 50%. In assay [11], the mortality at 0.25 mg/kg was 60%. The mortality at 10 mg/kg in [13] was found to be 100%.

As for `CCOC(=O)C(=O)OC1=C(c2c(C)cc(C)cc2C)C(=O)OC12CCCC2`, the mortality at 5 mg/kg in [3] stood at 20%; in [7], 0%. The mortality at 600 mg/kg in [4] was determined as 10%; in assay [8], 80%; in [10] it was 20%. Also, the mortality at 200 mg/kg in assay [9] came to 70%. Further, in assay [13], the mortality at 10 mg/kg was 50%.
